Screening data from PubChem BioAssay.
Sampled rows, rich in hits. Any-hit rate of the full collection: about 2.3%.
TRPC6 inh: mouse TRPC6 channel inhibition; Q61143; HEK293-TRPC6, membrane potential dye, ACh-evoked depolarization; stronger effect = lower value; B-score at 10 µM; 1.1% of 310,000 active; AID 2553;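 active = B-score under library mean minus 3 SD, initial fluorescence not abnormally high, positive integrated signal ratio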;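 also: B-score derived from integrated fluorescence ratio over the kinetic read; more negative B-score means stronger inhibition of depolarization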
TRPC4 inh: inhibitors of mouse TRPC4 channel; Q9QUQ5; HEK293 TRPC4beta/mu-opioid, DAMGO-evoked Fluo4 calcium flux; stronger effect = lower value; B-score at 10 µM; 0.39% of 300,000 active; AID 2247;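 active = B-score over 3 SD under the library average, no early fluorescence shift, positive overall ratio signal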
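Material: HEK293 cells with stable TRPC4beta plus mu-opioid receptor expression; probe or stimulus: DAMGO in two steps, submaximal then maximal; technique: Fluo4 calcium fluorescence by kinetic imaging, 5 s 1 Hz baseline; measure: integrated fluorescence ratio relative to baseline, converted to per-well B score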
TRPC4 act: TRPC4 (mouse) channel activation. Q9QUQ5. HEK293 TRPC4beta/mu-opioid, Fluo4 calcium fluorescence; stronger effect = higher value. B-score at 10 µM. 0.49% of 310,000 active;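 active = B-score above 5 SD of library B-scores, and initial fluorescence ratio not above library mean plus 5 SD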;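 also: positive B-score marks a calcium rise read as TRPC4 activation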
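Assay system: HEK293 cells stably co-expressing mouse TRPC4beta and mu-opioid receptor / Timing: Fluo4 dye loading 45 min at room temperature, 110 s recording / Signal: Fluo4 calcium-sensitive dye fluorescence, kinetic, 1 Hz baseline / Read-out: integrated baseline-normalised fluorescence ratio, converted to per-well B score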
CR mimetic SO: lowers age-related superoxide in aged yeast cells | superoxide response (% of plate mean), % at 10 µM | S. cerevisiae aged cells, superoxide DHE fluorescence; stronger effect = lower value | AID 2690 | 0.18% of 330,000 active;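 active = superoxide response under a set limit, about three screen SD below normal, cut at about 65% in these data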;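 also: yeast aged for seven days with compound at 30 °C before DHE staining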
TRPC4 potent: TRPC4 (mouse) allosteric potentiation. HEK293 TRPC4beta/mu-opioid, DAMGO EC20, Fluo-4 Ca2+ flux; stronger effect = higher value. Q9QUQ5. 0.42% of 310,000 active. AID 2227. B-score at 10 µM;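 active = B-score of calcium response area above 5 SD of library B-scores, with initial fluorescence ratio within 5 SD of library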
TRPC6 activator: mouse TRPC6 channel activation; HEK293-TRPC6 membrane potential dye fluorescence; stronger effect = higher value; 0.13% of 310,000 active; B-score at 10 µM; Q61143;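 active = B-score of the integrated fluorescence ratio above library mean plus 3 SD, and starting fluorescence ratio within library mean plus 5 SD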;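 also: higher score means more depolarization so channel activation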
Numbers stand for hits; i = inactive; nt = not tested or not shown.

SMILES	TRPC6 inh	TRPC4 inh	TRPC4 act	CR mimetic SO	TRPC4 potent	TRPC6 activator
Cc1ccc(-c2n[nH]c(=O)c3ccccc23)cc1S(=O)(=O)Nc1ccccc1	i	i	i	i	12	i
CCOc1ccc(Br)cc1C(=O)N/N=C/c1cccc(C)n1	i	i	i	i	i	i
Clc1ccc(SCc2cn3ccccc3n2)cc1	i	i	i	i	i	i
CCOc1c(Br)cc(CNC2CCCCCCC2)cc1OC	i	-6	i	i	i	i
Cc1nn(-c2ccccn2)c2nc(-c3cccs3)cc(C(=O)N3CCOCC3)c12	i	i	i	i	12	i
CC(C)/C(=N/Nc1ccccc1[N+](=O)[O-])c1ccccc1	i	i	i	i	i	i
CCOc1ccc(C(=O)N2CCN(C(=O)c3ccco3)CC2)cc1OCC	i	i	i	i	i	i
CCN(CC)CCOc1ccc(Br)cc1	i	i	i	i	11	i
CC(NC(=O)C1CC1)C(c1cccs1)N1CCN(c2ccccc2)CC1 (centres undefined)	i	i	44	i	i	i
COc1ccccc1N1CCN(C(c2cccs2)C(C)NC(=O)c2cccs2)CC1 (centres undefined)	i	i	84	i	i	i
CCOC(=O)C1=NN(C(=O)c2cccc(Br)c2)C(O)(C(C)(C)C)C1 (centres undefined)	i	i	180	i	i	i
C=CCOC(=O)C1=C(C)NC(=O)NC1c1ccc(O)cc1 (centres undefined)	i	i	i	i	i	i
c1csc(-c2nc(NCC3CCCO3)c3ccccc3n2)c1 (centres undefined)	i	-8	i	i	i	i
CSCCC(NC(=O)c1ccccc1)C(=O)OCC(=O)c1ccc[nH]1 (centres undefined)	i	i	i	i	i	i
C=CCn1c(SCC(=O)N2CCCCC2)nnc1-c1ccncc1	i	i	75	i	i	i
CC(C)(CO)NCc1cc(Br)ccc1OCc1ccccc1	i	i	i	i	i	i
CCOc1cc(/C=N/NC(=O)CN2CCCCC2)ccc1OCc1ccc(Cl)cc1	i	i	i	i	i	i
COc1ccc(NC(=O)CN(C)C(=O)c2ccc(N3CCOCC3)c([N+](=O)[O-])c2)cc1	i	i	i	i	i	i
CC(=O)NC(Nc1c(C)n(C)n(-c2ccccc2)c1=O)C(Cl)(Cl)Cl (centres undefined)	i	i	i	i	i	i
CCC(Oc1ccc(Br)cc1Cl)C(=O)Nc1nnc(C2CC2)s1 (centres undefined)	i	i	i	i	i	i
CC1CCCN(CCCNC(=O)c2ccc3c(c2)N(Cc2ccccc2F)C(=O)c2ccccc2S3(=O)=O)C1 (centres undefined)	i	i	114	i	i	i
COc1ccc(CNCc2cccc(C)c2)cc1	i	i	i	i	i	i
Cc1ccc(-n2c3c(cc(C(=O)NCc4ccco4)c2=O)C(=O)CCC3)cc1	i	i	i	i	i	i
O=C(Nc1ccccc1Cl)c1ccn[nH]1	i	i	i	i	i	i
O=C(CSc1nc2ccccc2c(=O)[nH]1)c1cccs1	i	i	i	i	i	i
SMILES	TRPC6 inh	TRPC4 inh	TRPC4 act	CR mimetic SO	TRPC4 potent	TRPC6 activator
COc1ccc(C(CNc2ncnc3sccc23)N(C)C)cc1OC (centres undefined)	i	i	45	i	i	i
CC12CCC(c3c(C(=O)N4CCOCC4)nn(-c4ccccc4)c31)C2(C)C (centres undefined)	i	i	i	i	10	i
N#CCCn1cc(C(=O)Nc2ccc([N+](=O)[O-])cc2)c(-c2cccs2)n1	i	i	i	i	i	i
CN(C)CCNc1nc2sc3c(c2c(=O)n1-c1ccccc1)CCCCC3	i	i	i	i	i	i
CC(=O)c1ccc(NS(=O)(=O)c2ccc(N)cc2)cc1	i	i	i	i	i	i
CN(C)CCNc1ncnc2ccccc12	i	i	i	i	11	i
COc1ccc(-c2nc3c(s2)CN(S(C)(=O)=O)CC3)cc1OC	i	i	i	i	i	i
CC12CC3CC(C1)CC(C(=O)NNC(=O)c1ccncc1)(C3)C2	nt	nt	nt	i	nt	nt
CN(C)CCCNc1ncnc2c1cnn2Cc1ccccc1Cl	i	i	i	nt	18	i
CCC(C)c1ccccc1NC(=O)C(C)OC(=O)c1ccco1 (centres undefined)	i	i	i	i	i	i
CC12CCC(C(=O)Nc3cccc(Cl)c3Cl)([C@H](Br)C1=O)C2(C)C (some centres undefined)	i	i	i	i	i	i
O=C(O)c1ccccc1-c1ccccc1C(=O)Nc1ccc2c(c1)[nH]c(=O)c1ccccc12	i	i	i	i	i	i
O=C1C(Cl)=C(Nc2cccc(O)c2)C(=O)N1Cc1ccccc1	i	i	i	i	74	i
O=C(/C=C/c1cccs1)NC(=S)NNC(=O)c1ccccc1O	i	i	47	i	i	i
COCc1cc(C)nc(SCC[N+](C)(C)CC(=O)c2ccccc2)c1C#N	i	i	i	i	i	i
CN(CCCNC(=O)CCCOc1cc(=O)n(C)c2ccccc12)Cc1ccccc1	i	i	i	i	19	i
CCn1c(C)cc(/C=C2/SC(=S)NC2=O)c1C	i	i	i	i	i	i
Cc1cc(C(=O)CN2C(=O)NC3(CCCc4sccc43)C2=O)c(C)n1-c1ccc(Cl)cc1 (centres undefined)	i	i	i	i	10	i
O=C(Nc1cccc(-n2cnnn2)c1)c1ccc(C(F)(F)F)cc1	nt	nt	nt	i	nt	nt
CN(C)S(=O)(=O)N1CCN(c2ccc([N+](=O)[O-])c(NC3CC3)c2)CC1	i	i	i	i	10	i
COc1ccc(NS(=O)(=O)c2ccc3ccccc3c2)c2ncccc12	i	i	i	i	i	i
Nn1c(COc2ccccc2)nnc1SCc1cc(=O)[nH]c2ccccc12	i	i	i	i	i	i
COC(=O)c1sc(-c2ccc(C(C)(C)C)cc2)cc1NC(=O)CSCC(=O)O	i	-6	i	i	i	i
COC(=O)C1=C(C)N(Cc2ccccc2)C(=NCCc2ccccn2)N[C@H]1c1cccc(F)c1	i	i	88	i	i	i
